From ChEMBL document CHEMBL3352173, “Optimization of pyrrolamide topoisomerase II inhibitors toward identification of an antibacterial clinical candidate (AZD5099)” (J Med Chem, 2014)
pIC50: −log10 of the molar value. Converted amounts (≈) assume the structure as drawn.

Tests used:
Haemophilus influenzae = test: Antimicrobial activity against Haemophilus influenzae by broth microdilution/CLSI method; assay type: functional; details: Haemophilus influenzae; read-out: MIC
DNA gyrase subunit B = DNA gyrase subunit B (Staphylococcus aureus, UniProt P0A0K8); test: Inhibition of ATPase activity of Staphylococcus aureus GyrB
Sequence of DNA gyrase subunit B (P0A0K8 whole entry): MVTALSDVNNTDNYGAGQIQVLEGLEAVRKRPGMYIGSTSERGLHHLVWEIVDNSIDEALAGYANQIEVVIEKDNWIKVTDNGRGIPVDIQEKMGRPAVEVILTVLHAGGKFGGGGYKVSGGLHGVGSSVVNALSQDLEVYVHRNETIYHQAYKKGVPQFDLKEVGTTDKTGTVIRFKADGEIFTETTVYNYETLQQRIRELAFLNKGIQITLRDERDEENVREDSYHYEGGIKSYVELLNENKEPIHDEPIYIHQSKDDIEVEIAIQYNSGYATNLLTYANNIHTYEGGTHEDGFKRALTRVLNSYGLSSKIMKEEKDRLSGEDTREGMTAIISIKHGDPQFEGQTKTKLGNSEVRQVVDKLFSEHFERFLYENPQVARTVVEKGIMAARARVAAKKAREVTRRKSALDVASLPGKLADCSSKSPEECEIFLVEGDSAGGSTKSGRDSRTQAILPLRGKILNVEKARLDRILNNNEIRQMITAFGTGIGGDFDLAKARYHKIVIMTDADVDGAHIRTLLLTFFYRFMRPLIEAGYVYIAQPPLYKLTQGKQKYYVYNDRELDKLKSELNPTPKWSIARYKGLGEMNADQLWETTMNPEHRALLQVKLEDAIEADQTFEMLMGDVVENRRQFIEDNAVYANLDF
In short: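 IC50 was determined against S. aureus GyrB in the routine screening assay. The enzyme concentration limits resolution below 10 nM.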

Streptococcus pneumoniae = test: Antibacterial activity against Streptococcus pneumoniae by broth microdilution/CLSI method; assay type: functional
Streptococcus pyogenes = test: Antimicrobial activity against Streptococcus pyogenes by broth microdilution/CLSI method; assay type: functional
Staphylococcus aureus [1] = test: Antimicrobial activity against methicillin-sensitive Staphylococcus aureus by broth microdilution/CLSI method; assay type: functional
Staphylococcus aureus [2] = test: Antimicrobial activity against methicillin, quinolone-resistant Staphylococcus aureus by broth microdilution/CLSI method; assay type: functional; details: Staphylococcus aureus; read-out: MIC
Moraxella catarrhalis = test: Antimicrobial activity against Moraxella catarrhalis by broth microdilution/CLSI method; assay type: functional
Escherichia coli [3] = test: Antimicrobial activity against wild-type Escherichia coli Eco523 by broth microdilution/CLSI method; assay type: functional; details: Escherichia coli, Eco523; read-out: MIC
Escherichia coli [4] = test: Antimicrobial activity against Escherichia coli tolC- by broth microdilution/CLSI method; assay type: functional; details: Escherichia coli; read-out: MIC
[5] = Octanol-phosphate buffer distribution coefficient, log D of the compound at pH 7.4 by shake flask method; assay type: physicochemical
[6] = Percentage unbound in human plasma; assay type: ADME, cell-free
[7] = Solubility of the compound; assay type: physicochemical
[8] = Streptococcus pneumoniae, read-out: MIC
[9] = Staphylococcus aureus, read-out: MIC
[10] = Moraxella catarrhalis, read-out: MIC

Structure (SMILES)	MIC (Haemophilus influenzae) [µg/mL]	pIC50 (DNA gyrase subunit B)	MIC (Streptococcus pneumoniae; [8]) [µg/mL]	MIC (Streptococcus pyogenes) [µg/mL]	MIC (Staphylococcus aureus [1]; [9]) [µg/mL]	MIC (Staphylococcus aureus [2]) [µg/mL]	MIC (Moraxella catarrhalis; [10]) [µg/mL]	MIC (Escherichia coli [3]) [µg/mL]	MIC (Escherichia coli [4]) [µg/mL]	logD [5]	fraction unbound [6]	solubility [7] [µM]	MIC (Streptococcus pneumoniae) [µg/mL]	MIC (Staphylococcus aureus [1]) [µg/mL]	MIC (Moraxella catarrhalis) [µg/mL]
CS[C@H]1CN(c2ncc(C(=O)O)s2)CC[C@H]1NC(=O)c1[nH]c(C)c(Cl)c1Cl (racemic)	0.13 (≈ 0.289 µM)	> 8.00	0.016 (≈ 0.0356 µM)	0.016 (≈ 0.0356 µM)	0.13 (≈ 0.289 µM)	0.25 (≈ 0.556 µM)	< 0.008	> 8	0.25 (≈ 0.556 µM)	0.72	0.015	> 1000	–	–	–
C=C1COC2(CN(c3ncc(C(=O)O)s3)CC[C@H]2NC(=O)c2[nH]c(C)c(Cl)c2Cl)OC1	2 (≈ 4.1 µM)	> 8.00	< 0.063	< 0.063	1 (≈ 2.05 µM)	2 (≈ 4.1 µM)	< 0.063	> 64	0.5 (≈ 1.03 µM)	0.82	0.006	> 1000	–	–	–
Cc1[nH]c(C(=O)N[C@@H]2CCN(c3ncc(C(=O)O)s3)C[C@@H]2O)c(Cl)c1Cl (racemic)	1 (≈ 2.38 µM)	7.80	0.5 (≈ 1.19 µM)	–	16 (≈ 38.2 µM)	16 (≈ 38.2 µM)	4 (≈ 9.54 µM)	> 64	1 (≈ 2.38 µM)	-0.67	–	–	–	–	–
Cc1[nH]c(C(=O)N[C@@H]2CCN(c3ncc(C(=O)O)s3)CC23OCC(C)(C)CO3)c(Cl)c1Cl	0.25 (≈ 0.497 µM)	> 8.00	< 0.063	< 0.063	0.5 (≈ 0.993 µM)	0.5 (≈ 0.993 µM)	< 0.063	> 64	1 (≈ 1.99 µM)	1.07	0.02	> 1000	–	–	–
CO[C@H]1CN(c2ncc(C(=O)O)s2)CC[C@@H]1NC(=O)c1[nH]c(C)c(Cl)c1Cl	> 64	5.19	64 (≈ 148 µM)	–	> 64	> 64	64 (≈ 148 µM)	> 64	64 (≈ 148 µM)	–	–	–	–	–	–
Cc1[nH]c(C(=O)N[C@@H]2CCN(c3ncc(C(=O)O)s3)CC23OCCO3)c(Cl)c1Cl	32 (≈ 69.4 µM)	7.82	2 (≈ 4.34 µM)	2 (≈ 4.34 µM)	32 (≈ 69.4 µM)	64 (≈ 139 µM)	1 (≈ 2.17 µM)	> 64	1 (≈ 2.17 µM)	-0.39	0.075	> 1000	–	–	–
COCCO[C@H]1CN(c2ncc(C(=O)O)s2)CC[C@H]1NC(=O)c1[nH]c(C)c(Cl)c1Cl (racemic)	8 (≈ 16.8 µM)	> 8.00	0.5 (≈ 1.05 µM)	–	> 8	–	1 (≈ 2.09 µM)	> 8	2 (≈ 4.19 µM)	0.06	0.094	–	–	–	–
Cc1[nH]c(C(=O)N[C@@H]2CCN(c3ncc(C(=O)O)s3)C[C@@H]2C)c(Cl)c1Cl (racemic)	2 (≈ 4.79 µM)	7.85	0.5 (≈ 1.2 µM)	–	4 (≈ 9.59 µM)	4 (≈ 9.59 µM)	0.5 (≈ 1.2 µM)	> 8	0.5 (≈ 1.2 µM)	0.54	0.023	–	–	–	–
Cc1[nH]c(C(=O)N[C@@H]2CCN(c3ncc(C(=O)O)s3)C[C@@H]2F)c(Cl)c1Cl	0.3 (≈ 0.712 µM)	> 8.00	0.078 (≈ 0.185 µM)	0.092 (≈ 0.218 µM)	1.3 (≈ 3.09 µM)	2.2 (≈ 5.22 µM)	0.046 (≈ 0.109 µM)	> 64	0.081 (≈ 0.192 µM)	–	–	–	–	–	–
Cc1[nH]c(C(=O)N[C@@H]2CCN(c3ncc(C(=O)O)s3)C[C@@H]2S(C)(=O)=O)c(Cl)c1Cl (racemic)	> 8	> 8.00	> 8	8 (≈ 16.6 µM)	> 8	–	> 8	> 8	> 8	-1.1	0.13	> 1000	–	–	–
CO[C@@H]1CN(c2ncc(C(=O)O)s2)CC[C@@H]1NC(=O)c1[nH]c(C)c(Cl)c1Cl	16 (≈ 36.9 µM)	6.85	1 (≈ 2.31 µM)	–	32 (≈ 73.8 µM)	32 (≈ 73.8 µM)	2 (≈ 4.62 µM)	> 64	8 (≈ 18.5 µM)	–	–	–	–	–	–
Cc1[nH]c(C(=O)N[C@@H]2CCN(c3ncc(C(=O)O)s3)CC23OCCCO3)c(Cl)c1Cl	1 (≈ 2.1 µM)	> 8.00	0.063 (≈ 0.133 µM)	0.063 (≈ 0.133 µM)	2 (≈ 4.21 µM)	4 (≈ 8.41 µM)	0.13 (≈ 0.273 µM)	> 64	1 (≈ 2.1 µM)	0.4	0.03	> 1000	–	–	–
COC[C@H]1CN(c2ncc(C(=O)O)s2)CC[C@H]1NC(=O)c1[nH]c(C)c(Cl)c1Cl (racemic)	> 8	7.27	4 (≈ 8.94 µM)	–	> 8	–	2 (≈ 4.47 µM)	> 8	1 (≈ 2.24 µM)	0.06	0.052	–	–	–	–
CO[C@H]1CN(c2nc(-c3ccn[nH]3)c(C(=O)O)s2)CC[C@H]1NC(=O)c1[nH]c(C)c(Cl)c1Cl	0.5 (≈ 1 µM)	> 8.00	< 0.06	< 0.06	0.5 (≈ 1 µM)	0.17 (≈ 0.34 µM)	< 0.06	64 (≈ 128 µM)	0.18 (≈ 0.36 µM)	1.7	–	740 (≈ 370 µg/mL)	–	–	–
C=CCO[C@H]1CN(c2ncc(C(=O)O)s2)CC[C@H]1NC(=O)c1[nH]c(C)c(Cl)c1Cl (racemic)	0.5 (≈ 1.09 µM)	> 8.00	< 0.063	< 0.063	0.5 (≈ 1.09 µM)	1 (≈ 2.18 µM)	< 0.063	> 8	0.13 (≈ 0.283 µM)	–	–	–	–	–	–
CO[C@H]1CN(c2ncc(C(=O)O)s2)CC[C@H]1NC(=O)c1[nH]c(C)c(Cl)c1Cl (relative stereo)	0.3 (≈ 0.692 µM)	> 8.00	–	–	–	1 (≈ 2.31 µM)	–	> 64	0.35 (≈ 0.808 µM)	–	–	–	0.063 (≈ 0.145 µM)	1 (≈ 2.31 µM)	0.076 (≈ 0.175 µM)
CO[C@@H]1CN(c2ncc(C(=O)O)s2)CC[C@H]1NC(=O)c1[nH]c(C)c(Cl)c1Cl	16 (≈ 36.9 µM)	6.96	8 (≈ 18.5 µM)	–	> 64	> 64	2 (≈ 4.62 µM)	> 64	2 (≈ 4.62 µM)	–	–	–	–	–	–
Cc1[nH]c(C(=O)N[C@@H]2CCN(c3ncc(C(=O)O)s3)C[C@@H]2CO)c(Cl)c1Cl (racemic)	16 (≈ 36.9 µM)	7.74	8 (≈ 18.5 µM)	–	> 64	64 (≈ 148 µM)	1 (≈ 2.31 µM)	> 64	1 (≈ 2.31 µM)	-0.42	–	–	–	–	–
CCO[C@H]1CN(c2ncc(C(=O)O)s2)CC[C@H]1NC(=O)c1[nH]c(C)c(Cl)c1Cl (racemic)	2 (≈ 4.47 µM)	> 8.00	0.031 (≈ 0.0693 µM)	–	1 (≈ 2.24 µM)	2 (≈ 4.47 µM)	0.13 (≈ 0.291 µM)	> 8	1 (≈ 2.24 µM)	0.67	0.031	–	–	–	–
Cc1[nH]c(C(=O)N[C@@H]2CCN(c3ncc(C(=O)O)s3)C[C@@H]2Cl)c(Cl)c1Cl (racemic)	0.18 (≈ 0.411 µM)	> 8.00	0.044 (≈ 0.101 µM)	–	0.35 (≈ 0.8 µM)	2 (≈ 4.57 µM)	0.11 (≈ 0.251 µM)	> 8	0.35 (≈ 0.8 µM)	0.75	0.008	–	–	–	–
